According to ChEMBL document CHEMBL1144721, “Bioactive triterpene saponins from the roots of Phytolacca americana” (J Nat Prod, 2008):

Legend:
A549 [1] = experiment: Cell viability of human A549 cells after 24 hrs by MTT assay; format: functional
Method in brief: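 A549 cells incubated with serial dilutions of compound for 24 h. Viability (%) measured by MTT assay and used to derive IC50. Triplicate cultures.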

HepG2 = experiment: Cytotoxicity against human HepG2 cells; format: functional, cell-based
Method in brief: (§1)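 IC50 values are the mean of duplicate determinations.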

[2] = target: T1, ATP-dependent translocase ABCB1 (Homo sapiens, UniProt P08183); experiment: Inhibition of P-glycoprotein-mediated multidrug resistance in human 2780AD cells assessed as calcein accumulation at 0.25 ug/mL relative to control; format: cell-based; design: scale not given: the % may be the effect or the level left; conditions: a2780 adr
Method in brief: (§2)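 Multidrug-resistant human ovarian cancer 2780AD cells exposed to compound at 0.25, 2.5 or 25 μg/mL. Intracellular calcein accumulation measured and expressed as the amount relative to an untreated control (% of control).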

WI-38 = experiment: Cytotoxicity against human WI38 cells; format: functional, cell-based; method in brief: as §1
WI-38 VA13 = experiment: Cytotoxicity against human VA13 cells; format: functional, cell-based; method in brief: as §1
A549 [3] = experiment: Antiinflammatory activity against human A549 cells assessed as inhibition of IL-1-alpha-induced ICAM1 expression after 6 hrs
[4] = target: T1, ATP-dependent translocase ABCB1; experiment: Inhibition of P-glycoprotein-mediated multidrug resistance in human 2780AD cells assessed as calcein accumulation at 2.5 ug/mL relative to control; format: cell-based; design: scale not given: the % may be the effect or the level left; conditions: a2780 adr; method in brief: as §2
[5] = target: T1, ATP-dependent translocase ABCB1; experiment: Inhibition of P-glycoprotein-mediated multidrug resistance in human 2780AD cells assessed as calcein accumulation at 25 ug/mL relative to control; format: cell-based; design: scale not given: the % may be the effect or the level left; conditions: a2780 adr; method in brief: as §2

T1 sequence (P08183 whole entry): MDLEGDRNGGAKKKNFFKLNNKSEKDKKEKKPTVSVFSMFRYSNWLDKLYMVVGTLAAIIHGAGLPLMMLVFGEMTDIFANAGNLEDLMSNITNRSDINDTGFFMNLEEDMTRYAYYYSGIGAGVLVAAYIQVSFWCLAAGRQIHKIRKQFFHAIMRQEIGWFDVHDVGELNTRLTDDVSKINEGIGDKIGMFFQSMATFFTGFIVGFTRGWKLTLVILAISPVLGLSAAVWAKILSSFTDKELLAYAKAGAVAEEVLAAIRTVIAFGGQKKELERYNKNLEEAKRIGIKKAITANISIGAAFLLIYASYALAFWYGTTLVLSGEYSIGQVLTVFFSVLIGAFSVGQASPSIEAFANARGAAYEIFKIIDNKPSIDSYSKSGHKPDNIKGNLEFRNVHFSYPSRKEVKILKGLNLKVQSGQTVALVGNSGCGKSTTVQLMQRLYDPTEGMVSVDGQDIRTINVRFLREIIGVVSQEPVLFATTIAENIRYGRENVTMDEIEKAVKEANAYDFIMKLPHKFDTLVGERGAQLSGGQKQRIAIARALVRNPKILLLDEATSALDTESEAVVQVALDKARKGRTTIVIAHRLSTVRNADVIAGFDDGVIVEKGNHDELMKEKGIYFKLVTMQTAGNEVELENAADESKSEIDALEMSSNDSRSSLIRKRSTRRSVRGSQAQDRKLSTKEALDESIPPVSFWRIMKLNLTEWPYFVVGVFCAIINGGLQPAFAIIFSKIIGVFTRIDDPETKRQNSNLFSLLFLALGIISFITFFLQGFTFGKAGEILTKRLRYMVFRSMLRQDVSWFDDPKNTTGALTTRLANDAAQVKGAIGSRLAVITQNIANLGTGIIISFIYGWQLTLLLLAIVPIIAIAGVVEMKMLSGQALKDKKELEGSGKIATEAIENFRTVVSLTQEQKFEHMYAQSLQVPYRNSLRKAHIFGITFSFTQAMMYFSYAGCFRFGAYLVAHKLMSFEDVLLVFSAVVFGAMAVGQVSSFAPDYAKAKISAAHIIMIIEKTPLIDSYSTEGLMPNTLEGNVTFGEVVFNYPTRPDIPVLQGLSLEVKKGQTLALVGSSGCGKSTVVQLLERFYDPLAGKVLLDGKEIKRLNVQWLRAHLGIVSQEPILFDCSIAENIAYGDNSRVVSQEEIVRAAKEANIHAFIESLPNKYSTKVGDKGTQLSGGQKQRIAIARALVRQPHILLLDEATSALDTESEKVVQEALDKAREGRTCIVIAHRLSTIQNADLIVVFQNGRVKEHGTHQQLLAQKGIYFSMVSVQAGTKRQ

Activity [2] [%] | Activity [4] [%] | Activity [5] [%] | SMILES | Activity (A549 [1]) [µM] | IC50 (HepG2) [µM] | IC50 (WI-38) [µM] | IC50 (WI-38 VA13) [µM] | Activity (A549 [3]) [µM]
93 | 68 | 94 | COC(=O)[C@@]1(C)CC[C@]2(C(=O)O[C@@H]3O[C@H](CO)[C@@H](O)[C@H](O)[C@H]3O)CC[C@]3(C)C(=CC[C@@H]4[C@@]5(C)CC[C@H](O[C@@H]6OC[C@@H](O)[C@H](O[C@@H]7OC[C@@H](O)[C@H](O)[C@H]7O[C@@H]7O[C@H](CO)[C@@H](O)[C@H](O)[C@H]7O[C@@H]7O[C@@H](C)[C@H](O)[C@@H](O)[C@H]7O)[C@H]6O)[C@@](C)(CO)[C@@H]5CC[C@]43C)[C@@H]2C1 | >89 | > 89 | > 89 | > 89 | >89
124 | 129 | 123 | COC(=O)[C@@]1(C)CC[C@]2(C(=O)O[C@@H]3O[C@H](CO)[C@@H](O)[C@H](O)[C@H]3O)CC[C@]3(C)C(=CC[C@@H]4[C@@]5(C)C[C@H](O)[C@H](O[C@@H]6OC[C@@H](OC7O[C@H](CO)[C@@H](O)[C@H](O)[C@H]7O)[C@H](O)[C@H]6O)[C@@](C)(CO)[C@@H]5CC[C@]43C)[C@@H]2C1 (stereo partly specified) | >1012 | > 101 | > 101 | > 101 | >320
124 | 101 | 126 | COC(=O)[C@@]1(C)CC[C@]2(C(=O)O[C@@H]3O[C@H](CO)[C@@H](O)[C@H](O)[C@H]3O)CC[C@]3(C)C(=CC[C@@H]4[C@@]5(C)CC[C@H](O[C@@H]6OC[C@@H](OC7O[C@H](CO)[C@@H](O)[C@H](O)[C@H]7O)[C@H](O)[C@H]6O)[C@@](C)(CO)[C@@H]5CC[C@]43C)[C@@H]2C1 (stereo partly specified) | >103 | > 103 | > 103 | > 103 | >103
126 | 106 | 123 | COC(=O)[C@@]1(C)CC[C@]2(C(=O)O[C@@H]3O[C@H](CO)[C@@H](O)[C@H](O)[C@H]3O)CC[C@]3(C)C(=CC[C@@H]4[C@@]5(C)CC[C@H](O[C@@H]6OC[C@@H](O[C@@H]7O[C@H](CO)[C@@H](O)[C@H](O)[C@H]7O)[C@H](O)[C@H]6O[C@@H]6O[C@H](CO)[C@@H](O)[C@H](O)[C@H]6O)[C@@](C)(CO)[C@@H]5CC[C@]43C)[C@@H]2C1 | >88.2 | > 88.2 | > 88.2 | > 88.2 | >88.2

The next lines start with the molecule.

SMILES | Activity [2] [%] | Activity [4] [%] | Activity [5] [%] | Activity (A549 [1]) [µM] | IC50 (HepG2) [µM] | IC50 (WI-38) [µM] | IC50 (WI-38 VA13) [µM] | Activity (A549 [3]) [µM]
COC(=O)[C@@]1(C)CC[C@]2(C(=O)O[C@@H]3O[C@H](CO)[C@@H](O)[C@H](O)[C@H]3O)CC[C@]3(C)C(=CC[C@@H]4[C@@]5(C)C[C@H](O)[C@H](O[C@@H]6OC[C@@H](O)[C@H](O)[C@H]6O)[C@@](C)(CO)[C@@H]5CC[C@]43C)[C@@H]2C1 | 141 | 132 | 143 | >121 | > 121 | > 121 | 95.2 | >121
COC(=O)[C@@]1(C)CC[C@]2(C(=O)O[C@@H]3O[C@H](CO)[C@@H](O)[C@H](O)[C@H]3O)CC[C@]3(C)C(=C[C@@H](O)[C@@H]4[C@@]5(C)C[C@H](O)[C@H](O[C@@H]6OC[C@@H](O[C@@H]7O[C@H](CO)[C@@H](O)[C@H](O)[C@H]7O)[C@H](O)[C@H]6O)[C@@](C)(CO)[C@@H]5CC[C@]43C)[C@@H]2C1 | 121 | 119 | 124 | >100 | > 100 | > 100 | 94 | >100
COC(=O)[C@@]1(C)CC[C@]2(C(=O)O[C@@H]3O[C@H](CO)[C@@H](O)[C@H](O)[C@H]3O)CC[C@]3(C)C(=C[C@@H](OC)[C@@H]4[C@@]5(C)C[C@H](O)[C@H](O[C@@H]6OC[C@@H](O[C@@H]7O[C@H](CO)[C@@H](O)[C@H](O)[C@H]7O)[C@H](O)[C@H]6O)[C@@](C)(CO)[C@@H]5CC[C@]43C)[C@@H]2C1 | 105 | 100 | 108 | >98.2 | > 98.2 | > 98.2 | > 98.2 | >98.2
COC(=O)[C@@]1(C)CC[C@]2(C(=O)O[C@@H]3O[C@H](CO)[C@@H](O)[C@H](O)[C@H]3O)CC[C@]3(C)C(=CC[C@@H]4[C@@]5(C)CC(=O)[C@H](O[C@@H]6OC[C@@H](O[C@@H]7O[C@H](CO)[C@@H](O)[C@H](O)[C@H]7O)[C@H](O)[C@H]6O)[C@@](C)(CO)[C@@H]5CC[C@]43C)[C@@H]2C1 | 98 | 115 | 120 | >101 | > 101 | > 101 | > 101 | >101
COC(=O)[C@@]1(C)CC[C@]2(C(=O)O)CC[C@]3(C)C(=CC[C@@H]4[C@@]5(C)C[C@H](O)[C@H](O[C@@H]6OC[C@@H](OC7O[C@H](CO)[C@@H](O)[C@H](O)[C@H]7O)[C@H](O)[C@H]6O)[C@@](C)(CO)[C@@H]5CC[C@]43C)[C@@H]2C1 (stereo partly specified) | 111 | 104 | 119 | 661 | 102 | 7.1 | 117 | >383
COC(=O)[C@@]1(C)CC[C@]2(C(=O)O[C@@H]3O[C@H](CO)[C@@H](O)[C@H](O)[C@H]3O)CC[C@]3(C)C(=CC(=O)[C@@H]4[C@@]5(C)C[C@H](O)[C@H](O[C@@H]6OC[C@@H](OC7O[C@H](CO)[C@@H](O)[C@H](O)[C@H]7O)[C@H](O)[C@H]6O)[C@@](C)(CO)[C@@H]5CC[C@]43C)[C@@H]2C1 (stereo partly specified) | 119 | 135 | 155 | >98.8 | 97.4 | > 98.8 | > 98.8 | >98.8
COC(=O)[C@@]1(C)CC[C@]2(C(=O)O)CC[C@]3(C)C(=C[C@@H](OC)[C@@H]4[C@@]5(C)C[C@H](O)[C@H](O[C@@H]6OC[C@@H](O[C@@H]7O[C@H](CO)[C@@H](O)[C@H](O)[C@H]7O)[C@H](O)[C@H]6O)[C@@](C)(CO)[C@@H]5CC[C@]43C)[C@@H]2C1 | 118 | 123 | 135 | >118 | > 118 | > 118 | > 118 | >118
COC(=O)[C@@]1(C)CC[C@]2(C(=O)O)CC[C@]3(C)C(=CC[C@@H]4[C@@]5(C)C[C@H](O)[C@H](O[C@@H]6OC[C@@H](O)[C@H](O)[C@H]6O)[C@@](C)(CO)[C@@H]5CC[C@]43C)[C@@H]2C1 [PHYTOLACCOSIDE B] | 128 | 117 | 123 | 265 | 74.7 | 36.2 | 68.9 | 253
